Test results: ChEMBL document CHEMBL5674869, “The Histone Methyltransferase Inhibitor A-366 Uncovers a Role for G9a/GLP in the Epigenetics of Leukemia” (PLoS One, 2015)
The source made the active and inactive calls. The rule behind the calls is not given here.

Columns and labels:
[1] = target: T1, Histone-lysine N-methyltransferase EHMT2 (Homo sapiens) (UniProt Q96KQ7); assay: Inhibition of G9a in human MDA-MB-231 cells assessed as slight decrease in […] levels at 0.3 to 3 uM after 72 hrs by Western blot analysis; type: cell-based; details: dose 0.3-3 µM
T1 sequence (whole entry): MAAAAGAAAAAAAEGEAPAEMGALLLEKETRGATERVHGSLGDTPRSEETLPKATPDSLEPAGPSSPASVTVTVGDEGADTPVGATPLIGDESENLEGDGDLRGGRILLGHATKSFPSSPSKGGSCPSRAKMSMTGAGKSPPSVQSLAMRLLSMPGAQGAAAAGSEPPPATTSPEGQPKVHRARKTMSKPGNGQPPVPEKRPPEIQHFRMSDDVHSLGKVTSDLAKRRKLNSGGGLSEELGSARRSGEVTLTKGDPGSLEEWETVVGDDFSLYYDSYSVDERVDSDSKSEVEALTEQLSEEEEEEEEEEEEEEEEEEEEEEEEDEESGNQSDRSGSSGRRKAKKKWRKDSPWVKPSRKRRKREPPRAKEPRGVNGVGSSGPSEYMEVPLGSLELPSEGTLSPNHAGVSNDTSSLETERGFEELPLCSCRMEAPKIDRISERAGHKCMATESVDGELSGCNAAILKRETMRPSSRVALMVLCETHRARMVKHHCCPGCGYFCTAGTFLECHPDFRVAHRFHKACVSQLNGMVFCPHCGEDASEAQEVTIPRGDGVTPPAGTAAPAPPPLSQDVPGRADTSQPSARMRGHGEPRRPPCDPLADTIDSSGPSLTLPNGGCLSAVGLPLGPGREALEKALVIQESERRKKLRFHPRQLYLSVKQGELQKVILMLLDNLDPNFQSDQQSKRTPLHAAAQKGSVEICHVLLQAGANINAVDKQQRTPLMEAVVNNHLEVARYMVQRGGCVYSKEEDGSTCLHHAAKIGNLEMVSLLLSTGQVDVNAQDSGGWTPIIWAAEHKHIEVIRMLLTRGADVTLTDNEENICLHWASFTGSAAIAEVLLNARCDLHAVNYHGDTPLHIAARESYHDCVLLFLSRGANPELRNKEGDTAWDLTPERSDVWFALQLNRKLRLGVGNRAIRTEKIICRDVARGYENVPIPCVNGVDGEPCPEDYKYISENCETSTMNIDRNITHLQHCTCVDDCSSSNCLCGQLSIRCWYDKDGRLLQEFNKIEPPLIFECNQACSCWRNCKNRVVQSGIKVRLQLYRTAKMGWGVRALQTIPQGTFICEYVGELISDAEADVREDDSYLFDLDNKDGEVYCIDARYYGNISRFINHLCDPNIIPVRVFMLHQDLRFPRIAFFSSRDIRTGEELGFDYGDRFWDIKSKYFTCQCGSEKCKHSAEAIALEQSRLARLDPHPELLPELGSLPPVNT

NCI-H661 = assay: Antiproliferative against human NCI-H661 cells after 5 days by Cell-Titer Glo assay; type: functional, cell-based; details: NCI-H661, 120 h
Procedure, shortened: (§1)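 ATCC tumor lines were grown in their recommended media with 10% FBS and STR-authenticated. Cells were exposed to compound for the stated number of days. Viable cells were read by CellTiter-Glo endpoint. Inhibition was the ratio of treated to untreated wells, with cell-free wells set as 100% inhibition. The EC50 was taken from the dose response.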

HT-1080 = assay: Antiproliferative against human HT-1080 cells after 5 days by Cell-Titer Glo assay; type: functional, cell-based; details: HT-1080, 120 h; procedure, shortened: as §1
K562 = assay: Antiproliferative against human K562 cells after 5 days by Cell-Titer Glo assay; type: functional, cell-based; details: K562, 120 h; procedure, shortened: as §1
[2] = target: T1, Histone-lysine N-methyltransferase EHMT2 (Homo sapiens); assay: Inhibition of G9a in human PC-3 cells assessed as decrease in H3K9me2 levels after 72 hrs by Western blot analysis
[3] = target: T1, Histone-lysine N-methyltransferase EHMT2 (Homo sapiens); assay: Inhibition of G9a in human MCF7 cells assessed as decrease in […] levels at 0.3 to 3 uM after 72 hrs by Western blot analysis; type: cell-based; details: dose 0.3-3 µM
SK-BR-3 = assay: Antiproliferative against human SK-BR-3 cells after 5 days by Cell-Titer Glo assay; type: functional, cell-based; details: SK-BR-3, 120 h; procedure, shortened: as §1
G-401 = assay: Antiproliferative against human G-401 cells after 7 days by Cell-Titer Glo assay; type: functional, cell-based; details: G-401, 168 h; procedure, shortened: as §1
[4] = target: T1, Histone-lysine N-methyltransferase EHMT2 (Homo sapiens); assay: Inhibition of G9a in human MOLT-16 cells assessed as decrease in […] levels after 72 hrs by Western blot analysis; type: cell-based
Procedure, shortened: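 MOLT-16 T-ALL cells treated 3 days with compound over a concentration range and lysed. Lysates normalized and immunoblotted for H3K9me2, total H3 and G9a.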

Calu-1 = assay: Antiproliferative against human Calu-1 cells after 5 days by Cell-Titer Glo assay; type: functional, cell-based; details: Calu-1, 120 h; procedure, shortened: as §1
SK-N-MC = assay: Antiproliferative against human SK-N-MC cells after 7 days by Cell-Titer Glo assay; type: functional, cell-based; details: 168 h; procedure, shortened: as §1
MV4-11 = assay: Antiproliferative against human MV4-11 cells after 5 days by Cell-Titer Glo assay; type: functional, cell-based; details: MV4-11, 120 h; procedure, shortened: as §1
[5] = Antiproliferative against human tsA201 cells after 7 days by Cell-Titer Glo assay; type: functional, cell-based; details: tsA201, 168 h; procedure, shortened: as §1
KMS-12-BM = assay: Antiproliferative against human KMS-12-BM cells after 5 days by Cell-Titer Glo assay; type: functional, cell-based; details: 120 h; procedure, shortened: as §1
DU-145 = assay: Antiproliferative against human DU-145 cells after 5 days by Cell-Titer Glo assay; type: functional, cell-based; details: DU-145, 120 h; procedure, shortened: as §1
THP-1 = assay: Antiproliferative against human THP-1 cells after 5 days by Cell-Titer Glo assay; type: functional, cell-based; details: THP-1, 120 h; procedure, shortened: as §1
Kasumi 1 = assay: Antiproliferative against human Kasumi-1 cells after 5 days by Cell-Titer Glo assay; type: functional, cell-based; details: Kasumi 1, 120 h; procedure, shortened: as §1
LNCaP = assay: Antiproliferative against human LNCaP cells after 5 days by Cell-Titer Glo assay; type: functional, cell-based; details: 120 h; procedure, shortened: as §1
Daoy = assay: Antiproliferative against human Daoy cells after 7 days by Cell-Titer Glo assay; type: functional, cell-based; details: 168 h; procedure, shortened: as §1
OPM-2 = assay: Antiproliferative against human OPM-2 cells after 5 days by Cell-Titer Glo assay; type: functional, cell-based; details: OPM-2, 120 h; procedure, shortened: as §1
[6] = target: T1, Histone-lysine N-methyltransferase EHMT2 (Homo sapiens); assay: Inhibition of G9a in human HL-60 cells assessed as increase in cell differentiation marker CD11b for 14 days by flow cytometry; details: time 14.0 day
[7] = Drug level in SCID/beige mouse brain xenografted with human MV4-11 cells at 30 mg/kg/day via osmotic-mini pump; type: ADME, organism-based; details: in vivo
Procedure, shortened: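 Tumor-bearing SCID-beige female mice (6–8 wk) with subcutaneous flank MV4;11 xenografts (5 x 10^6 cells in 50% Matrigel, grown to ~200 mm3). Compound given by osmotic mini-pump at 30 mg/kg/day in 98% PEG-400/2% Tween-80. Separate PK/PD arm sacrificed after 2, 7 and 14 days of treatment; plasma and tissues collected and analyzed for drug levels.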

| inhibition [1] | EC50 (NCI-H661) [µM] | EC50 (HT-1080) [µM] | EC50 (K562) [µM] | inhibition [2] | inhibition [3] | EC50 (SK-BR-3) [µM] | inhibition [4] | EC50 (Calu-1) [µM] | EC50 (SK-N-MC) [µM] | EC50 (MV4-11) [µM] | EC50 (DU-145) [µM] | EC50 (THP-1) [µM] | EC50 (LNCaP) [µM] | Compound | EC50 (G-401) [µM] | EC50 [5] [µM] | EC50 (KMS-12-BM) [µM] | EC50 (Kasumi 1) [µM] | EC50 (Daoy) [µM] | EC50 (OPM-2) [µM] | further results |
| --- | --- | --- | --- | --- | --- | --- | --- | --- | --- | --- | --- | --- | --- | --- | --- | --- | --- | --- | --- | --- | --- |
| Active | 4.9 | 0.5 | 5.3 | Active | Active | 0.6 | Active | 1.3 | 0.2 | 1.7 | 0.7 | 4.9 | 0.3 | COc1cc2c(NC3CCN(C(C)C)CC3)nc(C3CCCCC3)nc2cc1OCCCN1CCCC1 | 0.4 | > 10 | 4.4 | 1.1 | 0.1 | 5.6 | – |
| Active | > 10 | > 10 | > 10 | Dose-Dependent Effect | Active | > 10 | Active | > 10 | > 10 | > 10 | > 10 | > 10 | > 10 | COc1cc2c(cc1OCCCN1CCCC1)N=C(N)C21CCC1 | > 10 | > 10 | > 10 | > 10 | > 10 | > 10 | inhibition [6]: Active; Drug uptake [7]: Active |
